Source: ChEMBL document CHEMBL2021842, “COMPARE analysis of the toxicity of an iminoquinone derivative of the imidazo[5,4-f]benzimidazoles with NAD(P)H:quinone oxidoreductase 1 (NQO1) activity and computational docking of quinones as NQO1 substrates” (Bioorg Med Chem, 2012)

Assays:
Format in all cases: functional
Conditions in all cases: read-out: Activity
CCRF-CEM = experiment: Growth inhibition of human CCRF-CEM cells assessed as cell growth at 10 uM relative to untreated control
In short: (§1)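 NCI DTP 60-cell-line screen, first stage: a single 10 µM dose of compound given to the human tumour panel. Result reported as percent growth relative to control, on a mean growth graph.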

[1] = Growth inhibition of human Hs 578T cells assessed as cell growth at 10 uM relative to untreated control; in short: as §1
OVCAR-5 = experiment: Growth inhibition of human OVCAR5 cells assessed as cell growth at 10 uM relative to untreated control
In short: (§2)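 First stage of the NCI DTP 60 human tumour cell-line screen. Cells were exposed to a single dose of 10 µM. Output is reported as growth % relative to control.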

786-0 = experiment: Growth inhibition of human 786-0 cells assessed as cell growth at 10 uM relative to untreated control; in short: as §1
MDA-MB-468 = experiment: Growth inhibition of human MDA-MB-468 cells assessed as cell growth at 10 uM relative to untreated control; in short: as §2
UO-31 = experiment: Growth inhibition of human UO31 cells assessed as cell growth at 10 uM relative to untreated control
In short: (§3)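 This is the first stage of the NCI DTP 60-human-tumour-cell-line screen, covering nine tissue types. Cells receive a single dose of the test compound, and the output is reported as mean growth %.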

PC-3 = experiment: Growth inhibition of human PC3 cells assessed as cell growth at 10 uM relative to untreated control; in short: as §2
T47D = experiment: Growth inhibition of human T47D cells assessed as cell growth at 10 uM relative to untreated control; in short: as §3
SNB-19 = experiment: Growth inhibition of human SNB19 cells assessed as cell growth at 10 uM relative to untreated control; in short: as §3
SF-295 = experiment: Growth inhibition of human SF295 cells assessed as cell growth at 10 uM relative to untreated control; in short: as §2
[2] = Growth inhibition of human […] cells assessed as cell growth at 10 uM relative to untreated control; in short: as §2
K562 = experiment: Growth inhibition of human K562 cells assessed as cell growth at 10 uM relative to untreated control; in short: as §1
SF-268 = experiment: Growth inhibition of human SF268 cells assessed as cell growth at 10 uM relative to untreated control; in short: as §2
Malme-3M = experiment: Growth inhibition of human MALME-3M cells assessed as cell growth at 10 uM relative to untreated control; in short: as §1
NCI-H460 = experiment: Growth inhibition of human NCI-H460 cells assessed as cell growth at 10 uM relative to untreated control; in short: as §2
LOX IMVI = experiment: Growth inhibition of human LOXIMVI cells assessed as cell growth at 10 uM relative to untreated control; in short: as §1
HCT-15 = experiment: Growth inhibition of human HCT15 cells assessed as cell growth at 10 uM relative to untreated control; in short: as §1
OVCAR-3 = experiment: Growth inhibition of human OVCAR3 cells assessed as cell growth at 10 uM relative to untreated control; in short: as §2
SR = experiment: Growth inhibition of human SR cells assessed as cell growth at 10 uM relative to untreated control; in short: as §3
MDA-MB-231 = experiment: Growth inhibition of human MDA-MB-231 cells assessed as cell growth at 10 uM relative to untreated control; in short: as §2
MDA-MB-435 = experiment: Growth inhibition of human MDA-MB-435 cells assessed as cell growth at 10 uM relative to untreated control; in short: as §2
A498 = experiment: Growth inhibition of human A498 cells assessed as cell growth at 10 uM relative to untreated control; in short: as §1
NCI-H23 = experiment: Growth inhibition of human NCI-H23 cells assessed as cell growth at 10 uM relative to untreated control; in short: as §2
CAKI-1 = experiment: Growth inhibition of human Caki1 cells assessed as cell growth at 10 uM relative to untreated control; in short: as §1
HL-60(TB) = experiment: Growth inhibition of human HL-60(TB) cells assessed as cell growth at 10 uM relative to untreated control
In short: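 NCI DTP NCI-60 screen, first stage: a single dose applied to 60 human tumour cell lines from nine tissue types. Output is reported as growth %.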

SN12C = experiment: Growth inhibition of human SN12C cells assessed as cell growth at 10 uM relative to untreated control; in short: as §3
M14 = experiment: Growth inhibition of human M14 cells assessed as cell growth at 10 uM relative to untreated control; in short: as §1
MCF7 = experiment: Growth inhibition of human MCF7 cells assessed as cell growth at 10 uM relative to untreated control; in short: as §2
HOP-92 = experiment: Growth inhibition of human HOP92 cells assessed as cell growth at 10 uM relative to untreated control; in short: as §1
KM12 = experiment: Growth inhibition of human KM12 cells assessed as cell growth at 10 uM relative to untreated control; in short: as §1
SK-MEL-2 = experiment: Growth inhibition of human SK-MEL-2 cells assessed as cell growth at 10 uM relative to untreated control; in short: as §2
NCI-H522 = experiment: Growth inhibition of human NCI-H522 cells assessed as cell growth at 10 uM relative to untreated control; in short: as §2
SK-MEL-5 = experiment: Growth inhibition of human SK-MEL-5 cells assessed as cell growth at 10 uM relative to untreated control; in short: as §2
SK-MEL-28 = experiment: Growth inhibition of human SK-MEL-28 cells assessed as cell growth at 10 uM relative to untreated control; in short: as §2
HCC 2998 = experiment: Growth inhibition of human HCC2998 cells assessed as cell growth at 10 uM relative to untreated control; in short: as §1
ACHN = experiment: Growth inhibition of human ACHN cells assessed as cell growth at 10 uM relative to untreated control; in short: as §1
NCI/ADR-RES = experiment: Growth inhibition of human NCI/ADR-RES cells assessed as cell growth at 10 uM relative to untreated control; in short: as §2
NCI-H322M = experiment: Growth inhibition of human NCI-H322M cells assessed as cell growth at 10 uM relative to untreated control; in short: as §2
HOP-62 = experiment: Growth inhibition of human HOP62 cells assessed as cell growth at 10 uM relative to untreated control; in short: as §1
EKVX = experiment: Growth inhibition of human EKVX cells assessed as cell growth at 10 uM relative to untreated control; in short: as §1
BT-549 = experiment: Growth inhibition of human BT549 cells assessed as cell growth at 10 uM relative to untreated control; in short: as §1
SW-620 = experiment: Growth inhibition of human SW620 cells assessed as cell growth at 10 uM relative to untreated control; in short: as §3
UACC-62 = experiment: Growth inhibition of human UACC62 cells assessed as cell growth at 10 uM relative to untreated control; in short: as §3
HT-29 = experiment: Growth inhibition of human HT-29 cells assessed as cell growth at 10 uM relative to untreated control; in short: as §1
RXF 393 = experiment: Growth inhibition of human RXF393 cells assessed as cell growth at 10 uM relative to untreated control; in short: as §2
TK-10 = experiment: Growth inhibition of human TK10 cells assessed as cell growth at 10 uM relative to untreated control; in short: as §3
IGROV-1 = experiment: Growth inhibition of human IGROV1 cells assessed as cell growth at 10 uM relative to untreated control; in short: as §1
HCT-116 = experiment: Growth inhibition of human HCT116 cells assessed as cell growth at 10 uM relative to untreated control; in short: as §1
NCI-H226 = experiment: Growth inhibition of human NCI-H226 cells assessed as cell growth at 10 uM relative to untreated control; in short: as §2
SK-OV-3 = experiment: Growth inhibition of human SKOV3 cells assessed as cell growth at 10 uM relative to untreated control; in short: as §2
MOLT-4 = experiment: Growth inhibition of human MOLT4 cells assessed as cell growth at 10 uM relative to untreated control; in short: as §2
SF-539 = experiment: Growth inhibition of human SF539 cells assessed as cell growth at 10 uM relative to untreated control; in short: as §2
DU-145 = experiment: Growth inhibition of human DU145 cells assessed as cell growth at 10 uM relative to untreated control; in short: as §1
SNB-75 = experiment: Growth inhibition of human SNB75 cells assessed as cell growth at 10 uM relative to untreated control; in short: as §3

Question: With N=C1c2nc3n(c2C(=O)c2nc4n(c21)CCCCC4)CCCCC3 as the molecule, how does the growth at 10 µM (CCRF-CEM) read?
Answer: 104%

Question: And the growth at 10 µM [1]?
Answer: 112%

Question: And the growth at 10 µM (OVCAR-5)?
Answer: 123%

Question: And the growth at 10 µM (786-0)?
Answer: 120%

Question: What about the growth at 10 µM (MDA-MB-468) of the same molecule?
Answer: 99.8%

Question: And the growth at 10 µM (UO-31)?
Answer: 83.7%

Question: What about the growth at 10 µM (PC-3) of the same molecule?
Answer: 113%

Question: What about the growth at 10 µM (T47D) of the same molecule?
Answer: 116%

Question: And the growth at 10 µM (SNB-19)?
Answer: 113%

Question: What about the growth at 10 µM (SF-295) of the same molecule?
Answer: 93.8%

Question: What about the growth at 10 µM [2] of the same molecule?
Answer: 99.1%

Question: What about the growth at 10 µM (K562) of the same molecule?
Answer: 102%

Question: What about the growth at 10 µM (SF-268) of the same molecule?
Answer: 108%

Question: What about the growth at 10 µM (Malme-3M) of the same molecule?
Answer: 103%

Question: And the growth at 10 µM (NCI-H460)?
Answer: 92.6%

Question: And the growth at 10 µM (LOX IMVI)?
Answer: 92%

Question: What about the growth at 10 µM (HCT-15) of the same molecule?
Answer: 109%

Question: What about the growth at 10 µM (OVCAR-3) of the same molecule?
Answer: 111%

Question: What about the growth at 10 µM (SR) of the same molecule?
Answer: 91.8%

Question: What about the growth at 10 µM (MDA-MB-231) of the same molecule?
Answer: 117%

Question: And the growth at 10 µM (MDA-MB-435)?
Answer: 111%

Question: What about the growth at 10 µM (A498) of the same molecule?
Answer: 91.6%

Question: What about the growth at 10 µM (NCI-H23) of the same molecule?
Answer: 97.3%

Question: What about the growth at 10 µM (CAKI-1) of the same molecule?
Answer: 95.1%

Question: What about the growth at 10 µM (HL-60(TB)) of the same molecule?
Answer: 103%

Question: And the growth at 10 µM (SN12C)?
Answer: 106%

Question: And the growth at 10 µM (M14)?
Answer: 108%

Question: What about the growth at 10 µM (MCF7) of the same molecule?
Answer: 94.5%

Question: And the growth at 10 µM (HOP-92)?
Answer: 126%

Question: What about the growth at 10 µM (KM12) of the same molecule?
Answer: 106%

Question: And the growth at 10 µM (SK-MEL-2)?
Answer: 118%

Question: And the growth at 10 µM (NCI-H522)?
Answer: 90.9%

Question: What about the growth at 10 µM (SK-MEL-5) of the same molecule?
Answer: 88.7%

Question: And the growth at 10 µM (SK-MEL-28)?
Answer: 118%

Question: What about the growth at 10 µM (HCC 2998) of the same molecule?
Answer: 112%

Question: And the growth at 10 µM (ACHN)?
Answer: 105%

Question: What about the growth at 10 µM (NCI/ADR-RES) of the same molecule?
Answer: 110%

Question: What about the growth at 10 µM (NCI-H322M) of the same molecule?
Answer: 110%

Question: And the growth at 10 µM (HOP-62)?
Answer: 122%

Question: And the growth at 10 µM (EKVX)?
Answer: 103%

Question: And the growth at 10 µM (BT-549)?
Answer: 110%

Question: What about the growth at 10 µM (SW-620) of the same molecule?
Answer: 105%

Question: And the growth at 10 µM (UACC-62)?
Answer: 110%

Question: What about the growth at 10 µM (HT-29) of the same molecule?
Answer: 106%

Question: What about the growth at 10 µM (RXF 393) of the same molecule?
Answer: 102%

Question: And the growth at 10 µM (TK-10)?
Answer: 142%

Question: What about the growth at 10 µM (IGROV-1) of the same molecule?
Answer: 130%

Question: What about the growth at 10 µM (HCT-116) of the same molecule?
Answer: 107%

Question: What about the growth at 10 µM (NCI-H226) of the same molecule?
Answer: 98.2%

Question: And the growth at 10 µM (SK-OV-3)?
Answer: 107%

Question: And the growth at 10 µM (MOLT-4)?
Answer: 93.7%

Question: And the growth at 10 µM (SF-539)?
Answer: 105%

Question: What about the growth at 10 µM (DU-145) of the same molecule?
Answer: 113%

Question: And the growth at 10 µM (SNB-75)?
Answer: 105%
